According to article PMC2677731 (Molecular cell, 2009):
Entries after “also recorded” stand apart in the source; their conditions may differ.

Legend:
[1] = test system: human genome (ENCODE array); assay: ChIP-chip, ENCODE tiled arrays; assay type: cell-based; settings: doxorubicin treatment
Outline: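 ChIP DNA from human cells expressing wild-type or ΔPHD2 JADE1L, with or without doxorubicin, was amplified, labelled and hybridised to […] human ENCODE tiled arrays. Analysis followed the array maker's standard protocol. Significant binding peaks were counted by position on the gene body, or by distance from TSS/TES when outside coding regions.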

endogenous chromatin = assay: In vivo association with endogenous chromatin; assay type: cell-based
Outline: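 Tagged JADE1L or JADE1S complexes, wild-type or mutant, were immunopurified from co-transfected human cells. Co-purifying endogenous core histones and complex subunits were resolved by gel staining. Western blots with specific antibodies, including for H3K36me3, followed.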

[2] = test system: native wild type chromatin; assay: HAT assay on wild type yeast native chromatin; assay type: biochemical; settings: chromatin 500 ng, fluorography
Outline: (§1)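 For acetyltransferase reactions, wild-type or mutant JADE1 complexes were immunopurified from co-transfected cells. They were incubated with 500 ng of native chromatin purified from yeast cells. Assays otherwise followed an earlier published protocol.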

human native chromatin = assay: Chromatin pull-down, human native chromatin; assay type: binding
Outline: (§2)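 Immunopurified JADE1L or JADE1S complexes from co-transfected cells, normalised by gel, were incubated with purified native chromatin. Chromatin came from yeast (wild type or set1, lacking H3K4me) or from human cells.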

set1 chromatin = assay: HAT assay on set1; assay type: biochemical, yeast; settings: chromatin 500 ng, lacking H3K4me
Outline: as §1

native chromatin = assay: Chromatin pull-down, yeast wild type native chromatin; assay type: binding; settings: H3-tail dependent, western blot
Outline: as §2

COc1cccc2c1C(=O)c1c(O)c3c(c(O)c1C2=O)C[C@@](O)(C(=O)CO)C[C@@H]3O[C@H]1C[C@H](N)[C@H](O)[C@H](C)O1 [doxorubicin]
JADE1L binding at menin gene [1]: seems to be induced

B1: JADE1S: natural smaller 509 amino acid-protein produced by an abundant mRNA splice variant; dimeric complex with HBO1 (protein)
chain: MKRGRLPSSSEDSDDNGSLSTTWSQNSRSQHRRSSCSRHEDRKPSEVFRTDLITAMKLHDSYQLNPDEYYVLADPWRQEWEKGVQVPVSPGTIPQPVARVVSEEKSLMFIRPKKYIVSSGSEPPELGYVDIRTLADSVCRYDLNDMDAAWLELTNEEFKEMGMPELDEYTMERVLEEFEQRCYDNMNHAIETEEGLGIEYDEDVVCDVCQSPDGEDGNEMVFCDKCNICVHQACYGILKVPEGSWLCRTCALGVQPKCLLCPKKGGAMKPTRSGTKWVHVSCALWIPEVSIGSPEKMEPITKVSHIPSSRWALVCSLCNEKFGASIQCSVKNCRTAFHVTCAFDRGLEMKTILAENDEVKFKSYCPKHSSHRKPEESLGKGAAQENGAPECSPRNPLEPFASLEQNREEAHRVSVRKQKLQQLEDEFYTFVNLLDVARALRLPEEVVDFLYQYWKLKRKVNFNKPLITPKKDEEDNLAKREQDVLFRRLQLFTHLRQDLERVMIDTDTL
co-purification of core histones (endogenous chromatin; immunopurified complexes, gel staining): a full set of core histones co-purified
level of H3K36me3-containing chromatin bound in vivo (endogenous chromatin; western blot, relative to JADE1L): much higher; also recorded: significantly more H3K36me3 signal
HAT activity on wild type yeast chromatin [2]: much less active than the JADE1L complex
binding to H3K36me3-containing human chromatin in vitro (human native chromatin): can bind H3K36me3-containing chromatin in vitro
HAT activity on set1 yeast chromatin (set1 chromatin): highly active; also recorded: equivalent acetyltransferase activity
binding to yeast native chromatin (native chromatin): efficiently pulled down yeast chromatin
